# The source made the active and inactive calls. The calls are words filed in the database; no cut-off is given here.
# Columns and labels:
# [1] = target: T1, MAP2K3/Myc proto-oncogene protein (Homo sapiens, UniProt P01106+P46734); test: Disruption of interaction between human recombinant GST-tagged MKK3/VF-tagged MYC expressed in HEK293T cells measured after 2 hrs by TR-FRET assay; type: cell-based
# [2] = target: T2, MAP2K3/Myc proto-oncogene protein (Homo sapiens) (UniProt P46734+P01106); test: Disruption of interaction between human recombinant GST-tagged MKK3/VF-tagged MYC expressed in HEK293T cells at 20 uM measured after 2 hrs by TR-FRET assay; type: cell-based
# T2 sequence (P01106 whole entry, looked up, one chain of several): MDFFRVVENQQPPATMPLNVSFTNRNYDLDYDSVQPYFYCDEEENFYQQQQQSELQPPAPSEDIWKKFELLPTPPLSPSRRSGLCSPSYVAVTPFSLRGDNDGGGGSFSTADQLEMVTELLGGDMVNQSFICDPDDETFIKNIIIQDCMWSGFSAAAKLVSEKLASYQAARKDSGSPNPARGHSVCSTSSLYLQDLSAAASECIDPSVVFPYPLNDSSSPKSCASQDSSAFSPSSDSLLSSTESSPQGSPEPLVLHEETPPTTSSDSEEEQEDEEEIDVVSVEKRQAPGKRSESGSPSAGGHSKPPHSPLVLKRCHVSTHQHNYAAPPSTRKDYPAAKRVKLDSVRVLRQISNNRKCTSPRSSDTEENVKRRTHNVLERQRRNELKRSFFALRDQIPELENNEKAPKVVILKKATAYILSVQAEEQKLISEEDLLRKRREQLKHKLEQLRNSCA
# [3] = target: T2, MAP2K3/Myc proto-oncogene protein (Homo sapiens); test: Disruption of interaction between human recombinant GST-tagged MKK3/VF-tagged MYC expressed in HEK293T cells up to 100 uM measured after 2 hrs by TR-FRET assay; type: cell-based; settings: dose microM <=100, time 2.0 hrs
# [4] = target: T2, MAP2K3/Myc proto-oncogene protein (Homo sapiens); test: Disruption of MKK3/MYC protein-protein interaction in human MDA-MB-468 cells assessed as decrease in PDL1 level at 1 to 20 uM measured by western blot assay; type: cell-based; settings: dose 1-20 µM
# HEK293T = test: Disruption of interaction between human recombinant GST-tagged MKK3/VF-tagged p38 expressed in HEK293T cells at 50 uM incubated for 30 mins by GST pull-down assay; type: cell-based
# How it was run: (§1)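 GST- and Venus-Flag-tagged human proteins were co-expressed in HEK293T cells for 48 h and lysed in 1% NP-40 buffer (HEPES pH 7.5) at 4 °C. Cleared lysates were pre-incubated 30 min with 50 µM compound or DMSO, then 75 min with glutathione sepharose. Beads were washed three times, eluted in SDS loading buffer, and analysed by Western blot.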
# HCT-116 [5] = test: Cytotoxicity against human HCT-116 cells assessed as reduction in cell viability measured after 72 hrs by Alamar blue assay; type: functional, cell-based; settings: HCT-116, 72 h
# How it was run: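 HCT116 cells in DMEM with 10% FBS at 37 °C, 5% CO2, seeded and treated next day with compound or DMSO. After 72 h, CellTiter-Blue reagent was added for 2 h at 37 °C and fluorescence read at 560 ex/590 em. Background came from medium-only wells, and viability was taken relative to DMSO control.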
# [6] = target: T2, MAP2K3/Myc proto-oncogene protein (Homo sapiens); test: Disruption of MKK3/MYC protein-protein interaction in human HCT-116 cells assessed as decrease in PDL1 level at 0.5 to 10 uM measured by western blot assay; type: cell-based; settings: dose 0.5-10 µM
# [7] = target: c-Myc/c-Max (Homo sapiens) (UniProt P01106+P61244); test: Disruption of interaction between human recombinant GST-tagged MAX/VF-tagged MYC expressed in HEK293T cells at 50 uM incubated for 30 mins by GST pull-down assay; type: cell-based; how it was run: as §1
# Sequence of c-Myc/c-Max (Homo sapiens) (P01106 whole entry): as the sequence (P01106 whole entry, looked up, one chain of several) above
# Sequence of c-Myc/c-Max (Homo sapiens) (P61244 2-160 partner limits assumed): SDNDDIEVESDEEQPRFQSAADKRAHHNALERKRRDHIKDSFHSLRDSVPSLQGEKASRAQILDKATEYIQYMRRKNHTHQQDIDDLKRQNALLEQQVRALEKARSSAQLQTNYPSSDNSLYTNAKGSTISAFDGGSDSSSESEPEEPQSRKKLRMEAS
# [8] = target: T2, MAP2K3/Myc proto-oncogene protein (Homo sapiens); test: Disruption of MKK3/MYC protein-protein interaction in human HCT-116 cells assessed as decrease in CDK4 level at 0.5 to 10 uM measured by western blot assay; type: cell-based; settings: dose 0.5-10 µM
# [9] = target: T2, MAP2K3/Myc proto-oncogene protein (Homo sapiens); test: Disruption of MKK3/MYC protein-protein interaction in human MDA-MB-468 cells transfected with VF-tagged MKK3 assessed as inhibition of MYC transcriptional activity measured after 12 hrs by […] reporter assay; type: cell-based; settings: dose 0.5-5 µM
# How it was run: (§2)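 Cells were transfected with Venus-Flag-MKK3 or Venus-Flag vector plus a firefly luciferase reporter carrying three MYC E-box sites (or a mutant E-box control) and a Renilla normalization vector. Compound in DMSO (0.5–5 µM, 0.1% DMSO final) was added 36 h post-transfection and cells were incubated 12 h more. Dual-luciferase read-out: firefly/Renilla ratio, then wild-type over mutant E-box fold.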
# [10] = target: T1, MAP2K3/Myc proto-oncogene protein; test: Disruption of interaction between human recombinant GST-tagged MKK3 (1 to 210 residues)/VF-tagged MYC expressed in HEK293T cells measured after 2 hrs by TR-FRET assay; type: cell-based
# [11] = target: T1, MAP2K3/Myc proto-oncogene protein; test: Disruption of interaction between human recombinant GST-tagged MKK3/His-tagged MYC HLH LZ domain measured after 2 hrs by TR-FRET assay; type: protein assay
# HCT-116 [12] = test: Inhibition of cell migration in human HCT-116 cells measured after 18 hrs by scratch wound healing assay; type: functional, cell-based; settings: dose 0.75-3 µM
# How it was run: (§3)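 Confluent HCT116 monolayers were wounded, washed with fresh medium, and given medium with compound at set concentrations or DMSO. Live-cell imaging scanned every 2 h over 18 h, with relative wound density as the read-out. Four replicates were run.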
# [13] = target: T2, MAP2K3/Myc proto-oncogene protein (Homo sapiens); test: Disruption of MKK3/MYC protein-protein interaction in human MDA-MB-468 cells assessed as decrease in CDK4 level at 1 to 20 uM measured by western blot assay; type: cell-based; settings: dose 1-20 µM
# HCT-116 [14] = test: Inhibition of Renilla luciferase activity expressed in human HCT-116 cells assessed as decrease in luminescence at 10 uM measured after 12 hrs by luminescence assay; type: cell-based
# How it was run: (§4)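 Renilla luciferase luminescence was compared between cells treated with 10 µM compound and DMSO control, within the dual-luciferase MYC reporter set-up, using a 12 h compound incubation.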
# [15] = target: T2, MAP2K3/Myc proto-oncogene protein (Homo sapiens); test: Disruption of MKK3/MYC protein-protein interaction in human MDA-MB-468 cells assessed as decrease in MYC level at 1 to 20 uM measured by western blot assay; type: cell-based; settings: dose 1-20 µM
# HCT-116 [16] = test: Inhibition of cell migration in human HCT-116 cells assessed as relative wound density at 3 uM measured after 18 hrs by scratch wound healing assay (reference value: 20%); type: functional; parameters: scale not given: the % may be the effect or the level left; how it was run: as §3
# [17] = target: T2, MAP2K3/Myc proto-oncogene protein (Homo sapiens); test: Disruption of MKK3/MYC protein-protein interaction in human HCT-116 cells assessed as decrease in MYC level at 0.5 to 10 uM measured by western blot assay; type: cell-based; settings: dose 0.5-10 µM
# MDA-MB-468 = test: Inhibition of Renilla luciferase activity expressed in human MDA-MB-468 cells assessed as decrease in luminescence at 10 uM measured after 12 hrs by luminescence assay; type: cell-based; how it was run: as §4
# HCT-116 [18] = test: Inhibition of cell migration in human HCT-116 cells at 0.75 to 3 uM by scratch wound healing assay; type: functional, cell-based; settings: dose 0.75-3 µM, TDE = time-dependent effect
# [19] = target: T2, MAP2K3/Myc proto-oncogene protein (Homo sapiens); test: Disruption of interaction between human recombinant GST-tagged MKK3/VF-tagged MYC expressed in HEK293T cells at 50 uM incubated for 30 mins by GST pull-down assay; type: cell-based; how it was run: as §1
# [20] = target: T2, MAP2K3/Myc proto-oncogene protein (Homo sapiens); test: Disruption of MKK3/MYC protein-protein interaction in human HCT-116 cells transfected with VF-tagged MKK3 assessed as inhibition of MYC transcriptional activity at 0.5 to 2 uM measured after 12 hrs by […] reporter assay; type: cell-based; settings: dose 0.5-2 µM; how it was run: as §2
# [21] = target: T3, Dual specificity mitogen-activated protein kinase kinase 3 (Homo sapiens) (UniProt P46734); test: Inhibition of MKK3 in human HEK293T cells assessed as inhibition of p38 phosphorylation by western blot analysis; type: cell-based
# T3 sequence (whole entry): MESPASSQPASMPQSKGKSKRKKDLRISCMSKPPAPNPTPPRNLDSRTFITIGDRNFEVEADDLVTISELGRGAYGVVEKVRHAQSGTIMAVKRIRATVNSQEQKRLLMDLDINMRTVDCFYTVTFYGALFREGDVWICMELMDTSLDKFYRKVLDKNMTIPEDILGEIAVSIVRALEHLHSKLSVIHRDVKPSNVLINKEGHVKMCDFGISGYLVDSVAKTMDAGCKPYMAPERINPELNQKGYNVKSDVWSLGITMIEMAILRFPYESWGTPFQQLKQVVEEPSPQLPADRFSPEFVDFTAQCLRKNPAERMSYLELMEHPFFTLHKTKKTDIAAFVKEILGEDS
# [22] = target: T2, MAP2K3/Myc proto-oncogene protein (Homo sapiens); test: Disruption of interaction between human recombinant GST-tagged MKK3 expressed in HEK293T cells/MYC in human HCT116 cells incubated for 30 mins by GST pull-down assay; type: cell-based; settings: dose 2-5 µM
# [23] = target: DNA (cytosine-5)-methyltransferase 1 (Homo sapiens, UniProt P26358); test: Inhibition of DNMT (unknown origin) by densitometric analysis
# Sequence of DNA (cytosine-5)-methyltransferase 1 (P26358 whole entry): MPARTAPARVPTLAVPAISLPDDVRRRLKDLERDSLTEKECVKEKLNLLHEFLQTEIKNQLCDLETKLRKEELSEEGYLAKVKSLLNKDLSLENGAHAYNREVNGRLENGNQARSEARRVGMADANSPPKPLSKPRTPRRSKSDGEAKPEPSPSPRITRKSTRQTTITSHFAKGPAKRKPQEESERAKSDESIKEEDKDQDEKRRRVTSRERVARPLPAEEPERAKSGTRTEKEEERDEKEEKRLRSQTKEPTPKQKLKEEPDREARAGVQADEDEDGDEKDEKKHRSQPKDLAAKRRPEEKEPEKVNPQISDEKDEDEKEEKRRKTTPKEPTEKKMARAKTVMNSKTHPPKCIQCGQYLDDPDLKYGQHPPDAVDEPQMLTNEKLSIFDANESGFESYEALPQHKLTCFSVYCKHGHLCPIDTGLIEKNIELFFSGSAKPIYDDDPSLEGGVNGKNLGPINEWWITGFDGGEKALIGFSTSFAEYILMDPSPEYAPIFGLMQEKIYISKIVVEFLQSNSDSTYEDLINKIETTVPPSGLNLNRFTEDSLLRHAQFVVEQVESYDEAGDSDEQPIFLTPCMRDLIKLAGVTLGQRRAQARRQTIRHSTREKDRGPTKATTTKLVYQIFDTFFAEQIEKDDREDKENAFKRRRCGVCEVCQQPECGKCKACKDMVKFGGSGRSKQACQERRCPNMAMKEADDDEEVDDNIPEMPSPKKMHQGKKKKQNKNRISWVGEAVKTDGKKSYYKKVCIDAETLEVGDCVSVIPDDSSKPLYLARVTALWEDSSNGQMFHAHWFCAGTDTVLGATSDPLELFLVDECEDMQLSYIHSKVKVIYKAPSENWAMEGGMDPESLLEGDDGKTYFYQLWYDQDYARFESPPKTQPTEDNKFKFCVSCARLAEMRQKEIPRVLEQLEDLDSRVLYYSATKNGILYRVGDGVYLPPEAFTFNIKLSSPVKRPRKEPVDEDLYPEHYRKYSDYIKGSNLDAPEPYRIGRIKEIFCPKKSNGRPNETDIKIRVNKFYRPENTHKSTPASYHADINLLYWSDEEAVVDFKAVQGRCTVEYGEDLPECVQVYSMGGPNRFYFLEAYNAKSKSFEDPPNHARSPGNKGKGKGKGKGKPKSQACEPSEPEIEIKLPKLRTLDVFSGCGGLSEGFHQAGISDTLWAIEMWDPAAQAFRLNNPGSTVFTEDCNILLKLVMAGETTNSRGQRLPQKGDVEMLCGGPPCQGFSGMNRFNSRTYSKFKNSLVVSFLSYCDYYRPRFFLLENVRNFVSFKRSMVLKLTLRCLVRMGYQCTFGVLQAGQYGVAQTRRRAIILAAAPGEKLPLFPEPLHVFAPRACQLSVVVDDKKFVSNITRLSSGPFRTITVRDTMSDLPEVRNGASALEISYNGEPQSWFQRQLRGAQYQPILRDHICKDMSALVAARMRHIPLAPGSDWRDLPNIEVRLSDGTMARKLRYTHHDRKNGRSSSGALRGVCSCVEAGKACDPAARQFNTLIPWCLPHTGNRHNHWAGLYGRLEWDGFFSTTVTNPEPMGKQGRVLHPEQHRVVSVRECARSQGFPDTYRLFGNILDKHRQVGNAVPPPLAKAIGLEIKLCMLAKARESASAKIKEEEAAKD
# T1 sequence (P01106 whole entry, one chain of several): as the sequence (P01106 whole entry, looked up, one chain of several) above
smiles,measurement,setting,value
CC(C)c1cc(C(C)C)c(CC(=O)NS(=O)(=O)Oc2c(C(C)C)cccc2C(C)C)c(C(C)C)c1 [AVASIMIBE],IC50,[1],63.9 µM
Cc1cc2c(C(C)C)c(O)c(O)c(C=O)c2c(O)c1-c1c(C)cc2c(C(C)C)c(O)c(O)c(C=O)c2c1O,inhibition,[2],31%
same,Activity,[3],inactive
Cc1cc(Nc2ccc(NC(=O)c3ccc(Nc4ccnc5ccccc45)cc3)cc2)nc(N)n1,Activity,[4],Active
same,Activity,HEK293T,inactive
same,IC50,HCT-116 [5],3.2 µM
same,Activity,[6],Active
same,Activity,[7],inactive
same,IC50,[1],8.46 µM
same,inhibition,[2],37%
same,Activity,[8],Active
same,Activity,[9],Dose-Dependent Effect
same,IC50,[10],3.8 µM
same,IC50,[11],9.67 µM
same,inhibition,HCT-116 [12],Dose-Dependent Effect
same,Activity,[13],Active
same,inhibition,HCT-116 [14],inactive
same,Activity,[15],Active
same,Activity,HCT-116 [16],8%
same,Activity,[17],Active
same,inhibition,MDA-MB-468,inactive
same,inhibition,HCT-116 [18],Tde
same,Activity,[19],Active
same,Activity,[20],Dose-Dependent Effect
same,inhibition,[21],inactive
same,Activity,[22],Dose-Dependent Effect
O=C(O)C1=CC(=C(c2ccc(O)c(C(=O)O)c2)c2ccc(O)c(C(=O)O)c2)C=CC1=O [AURINTRICARBOXYLIC ACID],IC50,[1],14.1 µM
same,inhibition,[2],58%
O=C(O)[C@H](Cc1c[nH]c2ccccc12)N1C(=O)c2ccccc2C1=O,Activity,[6],inactive
same,Activity,[8],inactive
same,IC50,[23],0.115 µM
same,Activity,[17],inactive
same,Activity,[3],inactive
same,Activity,[20],inactive

# — ChEMBL document CHEMBL4834479, “Discovery of the first chemical tools to regulate MKK3-mediated MYC activation in cancer” (Bioorg Med Chem, 2021)
